Source: PubChem (Broad Institute)
DENV2 CPE – inhibitors of DENV2 cytopathic effect, primary screen, cell-based, plate reader, single concentration; CPE inhibition, % at 9.99 µM; 350,000 tested, 1.7% active; DENV2-infected cells, cytopathic effect rescue; in the data active = CPE inhibition above about 20%, passing the limit was not always enough; inconclusive = no clear call, values can overlap the other calls; tested in BHK-21 cells
E-sel inducer – E-selectin induction in HUVECs, primary screen, imaging, HUVEC, immunofluorescence imaging, single point. normalized: neutral wells 0, TNF-alpha wells 100. activation, % at 7.58 µM. P16581. 260,000 tested, 0.37% active;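 active = mean E-selectin-positive cell signal at least 10% of the positive control, reached in at least 60% of replicates, without over 20% cell loss; inconclusive = no rule given, readout overlaps actives, possibly toxicity-flagged; inactive = the rest, including those meeting only one limit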
Target sequence (P16581 whole entry, looked up): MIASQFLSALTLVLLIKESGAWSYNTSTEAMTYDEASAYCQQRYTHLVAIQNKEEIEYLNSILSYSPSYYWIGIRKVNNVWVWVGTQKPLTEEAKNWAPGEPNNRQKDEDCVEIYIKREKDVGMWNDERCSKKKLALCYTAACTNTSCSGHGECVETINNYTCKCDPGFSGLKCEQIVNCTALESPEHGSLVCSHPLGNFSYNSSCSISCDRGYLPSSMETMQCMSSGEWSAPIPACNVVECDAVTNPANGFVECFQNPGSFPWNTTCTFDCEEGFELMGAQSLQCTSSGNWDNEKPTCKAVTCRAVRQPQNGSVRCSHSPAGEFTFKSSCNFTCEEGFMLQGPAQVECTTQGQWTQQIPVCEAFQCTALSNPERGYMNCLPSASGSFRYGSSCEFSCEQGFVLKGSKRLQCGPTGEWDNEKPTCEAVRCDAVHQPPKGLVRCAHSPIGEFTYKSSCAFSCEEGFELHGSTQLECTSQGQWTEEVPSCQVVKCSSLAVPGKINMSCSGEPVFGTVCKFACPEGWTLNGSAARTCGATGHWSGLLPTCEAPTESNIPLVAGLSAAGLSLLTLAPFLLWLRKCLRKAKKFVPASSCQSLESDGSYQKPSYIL
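System: HUVEC / Compound: single concentration / Signal: immunofluorescence imaging / Read-out: percent E-selectin-positive cells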
Statin myotox sup – suppressors of statin myotoxicity in C2C12 myotubes, primary screen, cell-based, single point, plate reader; AID 602340, 2012; 330,000 tested, 0.78% active; rescue of ATP level, % at 7.49 µM; C2C12 myotubes + simvastatin, ATP luminescence, 48 h; scaled: DMSO 0, geranylgeraniol control 100;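 active = mean ATP rescue above about 67%, or every replicate alone reaching that limit, limit read from the data, passing the limit was not always enough; inconclusive = no clear call, values can overlap the other calls; inactive = mean under the limit and some replicate under it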;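 note: myotubes were challenged with 10 µM simvastatin during compound exposure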
Large screens that a line does not name were inactive. Shown are actives, neighbours in structure and some others; about 2.2% of the full set was active somewhere.

Cc1noc(C)c1NC(=O)Nc1cccc2c1O[C@@H](CN(C)Cc1ccncc1)[C@H](C)CN([C@@H](C)CO)C2=O	none (no result: E-sel inducer)
CCCC#Cc1ccc([C@H]2[C@H](CO)N3C(=O)CN(C(=O)Nc4ccc(F)cc4)C[C@@H]23)cc1	none (no result: Statin myotox sup)
COc1ccc(NC(=O)N(C)C[C@@H]2Oc3ccc(NS(=O)(=O)c4cn(C)cn4)cc3CC(=O)N([C@H](C)CO)C[C@@H]2C)cc1	DENV2 CPE 77
CCC/C(=C1/c2ccccc2C(=O)N1c1ccccc1)c1ccc(C=O)o1	none (no result: Statin myotox sup)
Cn1cc(-c2cnc3c(NC=O)cc(-c4cccc(C(F)(F)F)c4)cn23)cn1	DENV2 CPE 27.0
C[C@@H]1CN([C@@H](C)CO)C(=O)Cc2cc(N(C)C)ccc2O[C@H]1CN(C)Cc1ccc(C(=O)O)cc1	none
COc1ccc(S(=O)(=O)N(C)C[C@H]2OCCCC[C@@H](C)Oc3ccc(NC(=O)Nc4ccc(F)cc4)cc3C(=O)N([C@@H](C)CO)C[C@H]2C)cc1	none
COc1ccc(S(=O)(=O)N2CCOCC2)cc1C(C)C	none (no result: DENV2 CPE, E-sel inducer)
C/C=C/c1ccc([C@@H]2[C@@H](CO)N(C(=O)NC(C)C)[C@H]2CN(C)C(C)=O)cc1	none
Cc1ccc(Cl)cc1-c1cc(C(=O)NCC2CCCCC2)[nH]n1	none (no result: E-sel inducer)
COc1ccc(S(=O)(=O)Nc2ccc3c(c2)CC(=O)N([C@H](C)CO)C[C@@H](C)[C@@H](CN(C)Cc2ccc4c(c2)OCO4)O3)cc1	none
C[C@H](CO)N1C[C@H](C)[C@H](CN(C)CC2CC2)OCCCC[C@H](C)Oc2ccc(NC(=O)Nc3ccc4c(c3)OCO4)cc2C1=O	none (no result: E-sel inducer, Statin myotox sup)
O=C(NC[C@@H]1N[C@@H](CO)[C@H]1c1ccc(C2=CCCCC2)cc1)c1ccc(F)cc1	DENV2 CPE 51.5
COc1ccc(C)cc1N(CC(=O)Nc1ccc2c(c1)OCCO2)S(C)(=O)=O	none (no result: E-sel inducer, Statin myotox sup)
C[C@@H]1CCCCO[C@H](CN(C)Cc2ccc3c(c2)OCO3)[C@@H](C)CN([C@@H](C)CO)C(=O)c2cc(NC(=O)Nc3ccc(F)cc3)ccc2O1	none
O=C(Nc1nccs1)[C@H]1[C@H](CO)[C@H]2Cn3c(ccc(-c4ccncc4)c3=O)[C@H]2N1CC1CCCC1	none (no result: DENV2 CPE)
O=C(OCc1nc2ccccc2s1)c1cnccn1	Statin myotox sup 132.1 (no result: DENV2 CPE, E-sel inducer)
COCC(=O)N1[C@H](CO)[C@H](c2ccccc2-c2cccc(F)c2)[C@@H]1C#N	DENV2 CPE 33 (no result: Statin myotox sup)
C[C@H]1CN([C@@H](C)CO)C(=O)c2cccc(NS(C)(=O)=O)c2O[C@H]1CN(C)S(C)(=O)=O	E-sel inducer 36.4 (no result: Statin myotox sup)
CCOC(=O)/C=C/c1c(OC)cccc1OC	none (no result: E-sel inducer, Statin myotox sup)
Nc1c(C(=O)O)ccc2c1C(=O)c1ccccc1C2=O	none (no result: E-sel inducer, Statin myotox sup)
CC(C(=O)O)n1c(C(F)(F)F)nc2ccccc21 (centres undefined)	Statin myotox sup 131.8 (no result: DENV2 CPE, E-sel inducer)
N#C[C@@H]1[C@@H](c2ccccc2-c2ccccc2)[C@H](CO)N1C(=O)Cc1cccnc1	none (no result: Statin myotox sup)
COc1ccc2c(c1)OC[C@H]1[C@H]2N2C(=O)c3cc(OC)ccc3NC(=O)[C@@]2(C)[C@H]1c1ccccc1	DENV2 CPE 47.2
C[C@@H]1CN([C@@H](C)CO)C(=O)c2cc(NC(=O)Cn3cnnn3)ccc2O[C@@H]1CN(C)Cc1ccc(Oc2ccccc2)cc1	E-sel inducer 52.1
COc1ccccc1N1CCN(C(=O)c2ccco2)CC1	DENV2 CPE inconclusive, E-sel inducer 34.5
O=c1c2c3c(sc2nc2n1CCCS2)CCCC3	Statin myotox sup 114.0 (no result: DENV2 CPE, E-sel inducer)
Cc1noc(C)c1NC(=O)Nc1cccc2c1O[C@H](CN(C)Cc1ccccc1)[C@H](C)CN([C@@H](C)CO)C2=O	none
CCc1cccc(NC(=O)c2ccc(CNc3c(N4CCCC4)c(=O)c3=O)cc2)c1	Statin myotox sup 100
COc1cccc(CNC(=O)CCNC(=O)c2ccco2)c1	none
Cc1noc(C)c1NC(=O)NCC[C@H]1CC[C@@H](NC(=O)Nc2cccc(F)c2)[C@H](CO)O1	none
CCC(=O)N(C)C[C@H]1Oc2ncc(-c3ccccc3OC)cc2C(=O)N([C@@H](C)CO)C[C@H]1C	none
COCC#Cc1ccc2c(c1)O[C@H](CN(C)C(=O)Nc1ccccc1F)[C@H](C)CN([C@H](C)CO)S2(=O)=O	none
CC(C)(C)NC(=O)CN(C(=O)Cn1nnc(-c2ccccc2F)n1)c1cccc2c1CCCC2	Statin myotox sup 153.4 (no result: DENV2 CPE, E-sel inducer)
CNC[C@H]1Oc2ccc(NC(=O)c3ccncc3)cc2CC(=O)N([C@@H](C)CO)C[C@@H]1C	none
COc1ccc(NC(=O)C2C(c3ccc4c(c3)OCO4)=Nc3ccccc3N2C(=O)c2cccc(C(F)(F)F)c2)cc1 (centres undefined)	none (no result: Statin myotox sup)
CN[C@H]1C[C@H]2c3[nH]c4ccccc4c3CCN2C(=O)[C@H]1[C@H](C)O	DENV2 CPE 23.8
COc1ccc2c(c1)/C(=C/c1cc(OC)c(OC)c(OC)c1)C(=O)N2	DENV2 CPE 29.5 (no result: Statin myotox sup)
O=C(O)c1ccccc1CN1C[C@H]2O[C@H](CNS(=O)(=O)c3ccc(Cl)cc3)CC[C@H]21	none (no result: E-sel inducer, Statin myotox sup)
COc1ccc(/C(O)=C2/C(=O)C(=O)N(CCN3CCOCC3)C2c2ccccn2)cc1OC (centres undefined)	none (no result: DENV2 CPE, E-sel inducer)
Cc1ccc(S(=O)(=O)N(C)C[C@@H]2Oc3ccc(N(C)C)cc3CC(=O)N([C@@H](C)CO)C[C@H]2C)cc1	none
O=C(C[C@H]1CC[C@H]2[C@@H](COC[C@@H](O)CN2Cc2cccc(Cl)c2)O1)NCc1cccc(F)c1	none
O=C(CNc1cccc(F)c1)N1CCc2ccccc2C1	Statin myotox sup 118 (no result: E-sel inducer)
C[C@@H]1CN([C@H](C)CO)C(=O)Cc2cc(NC(=O)C3CC3)ccc2O[C@@H]1CN(C)Cc1ccncc1	DENV2 CPE 21.4
CO[C@H]1O[C@H](CO)[C@@H](OC(=O)c2ccc(Br)cc2)[C@H](OC(=O)c2cc3ccccc3[nH]2)[C@H]1OC(=O)c1cc2ccccc2[nH]1	none (no result: E-sel inducer, Statin myotox sup)
Cc1cc(N)c(NC2=CC(=O)CC(C)(C)C2)cc1C	Statin myotox sup 138 (no result: DENV2 CPE, E-sel inducer)
O=C(Nc1ccccc1Cl)c1cc(S(=O)(=O)N2CCCCC2)ccc1N1CCOCC1	none (no result: DENV2 CPE, E-sel inducer)
C/C=C/c1ccc([C@H]2[C@H](CO)N3C(=O)CN(C(=O)Nc4ccc(F)cc4)C[C@@H]23)cc1	none (no result: Statin myotox sup)
O=C(N[C@@H]1CC[C@H](CC(=O)N2CCN(c3ccccc3)CC2)O[C@H]1CO)c1ccccc1	DENV2 CPE inconclusive
CNC[C@H]1Oc2c(NS(C)(=O)=O)cccc2C(=O)N([C@@H](C)CO)C[C@@H]1C	none
Cc1noc(C)c1NC(=O)N(C)C[C@H]1Oc2c(NS(=O)(=O)c3ccc(Cl)cc3)cccc2C(=O)N([C@H](C)CO)C[C@@H]1C	none (no result: Statin myotox sup)
Cc1ccc(S(=O)(=O)N(C)C[C@H]2Oc3ccc(NC(=O)c4ccncc4)cc3CC(=O)N([C@H](C)CO)C[C@@H]2C)cc1	none
CCN1C(=O)/C(=C/C=C2/Sc3ccc4ccccc4c3N2CCO)SC1=S	E-sel inducer 33.9 (no result: Statin myotox sup)
O=C(C[C@H]1CC[C@H](NC(=O)CN2CCOCC2)[C@H](CO)O1)NCCc1ccccc1	none
CCN(CC)CCCNc1nc(N)c([N+](=O)[O-])c(NCCO)n1	none (no result: E-sel inducer, Statin myotox sup)
C[C@H]1CN([C@@H](C)CO)C(=O)Cc2cc(NC(=O)c3ccncc3)ccc2O[C@@H]1CN(C)CC1CCCCC1	DENV2 CPE inconclusive
